Results from different studies.

Compound	target or system	assay	test system	conditions	endpoint	value
COc1ccc(NC(=O)Nc2ccc(-c3cn(Cc4cccc(Cl)c4)nn3)cc2)cc1	L02	cell growth or viability, CCK-8		50 µM, 72 h	viability	114%
COc1ccc2c(c1)CN(C(=O)CCN1CCC(Cc3ccccc3)CC1)CC[S@@+]2[O-]			male human, plasma	intravenous, 0.4 mg/kg, healthy volunteers	Cmax	1080 ng/mL
O=C(Nc1ccc(-c2cn(Cc3ccc(Cl)cc3)nn2)cc1)Nc1ccccc1Br	L02	cell growth or viability, CCK-8		50 µM, 72 h	viability	113%
COc1ccc(NC(=O)Nc2cccc(-c3cn(Cc4cccc(Cl)c4)nn3)c2)cc1	L02	cell growth or viability, CCK-8		50 µM, 72 h	viability	123%
COc1ccc(-c2c(Nc3ccccn3)[nH]c3c(C4=CCCCC4)c(-c4ccccc4)nn3c2=O)cc1			human, plasma	oral, 200 mg twice daily, multiple doses, patients	Cmax	13600 ng/mL
O=C(COc1ccc(Cl)cc1)NC12CC(c3nnc([C@H]4C[C@@H](OC(F)(F)F)C4)o3)(C1)C2			human, plasma	oral, 100 mg, single dose, fasted, healthy volunteers	Cmax	1180 nM
O=C(NCc1cn(Cc2cccc(Cl)c2)nn1)Nc1ccc(Cl)cc1	L02	cell growth or viability, CCK-8		50 µM, 72 h	viability	100%
COc1ccc(NC(=O)NCc2cn(Cc3ccc(Cl)cc3)nn2)cc1	L02	cell growth or viability, CCK-8		50 µM, 72 h	viability	121%
CC(C)n1c(C2CCNCC2)nc2c([N+](=O)[O-])c(Br)c(Br)cc21			human, plasma	oral, 150 mg, patients	Cmax	249 ng/mL
CCONC(=O)N1CCC[C@H](C(=O)NCc2nc(-c3ccc(C#N)cc3)cs2)C1			Caco-2		efflux ratio	6.9
COc1ccc(NC(=O)NCc2cn(Cc3ccccc3C)nn2)cc1	L02	cell growth or viability, CCK-8		50 µM, 72 h	viability	124%
O=C(Nc1ccc(Cl)cc1)Nc1cccc(-c2cn(Cc3cccc(Cl)c3)nn2)c1	L02	cell growth or viability, CCK-8		50 µM, 72 h	viability	71.8%
